The source made the active and inactive calls. The calls are words filed in the database; no cut-off is given here.
How the values were obtained:
Mus musculus [1] = assay: Antihyperglycemic activity in diabetic C57BL/KsJ db/db mouse model assessed as reduction in plasma insulin level in hyperglycemia at 25 mg/kg, po qd for 10 days; type: functional; design: scale not given: the % may be the effect or the level left
Method in brief: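 db/db mice dosed orally every day for 10 days. On day 11, retro-orbital blood was drawn and plasma insulin measured. Mean % change versus vehicle-treated control, 5 mice per group; Student t test.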

Syrian golden hamster [2] = assay: Antidyslipidemic activity in high fructose and high-fat diet fed dyslipidemic Syrian golden hamster model assessed as reduction in triglyceride level at 25 mg/kg/day for 7 days; type: functional, Mesocricetus auratus; design: scale not given: the % may be the effect or the level left
Method in brief: (§1)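 HFD-fed Syrian golden hamsters, six per group, fed a high-fructose diet. Oral dosing in 1% gum acacia for 7 days. Sham group received vehicle. Plasma TG was measured and body weight tracked. Results given as % change versus HFD control.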

Mus musculus [3] = assay: Reduction in body weight in diabetic C57BL/KsJ db/db mouse model in hyperglycemia at 25 mg/kg, po qd for 10 days relative to untreated control; type: functional
Method in brief: (§2)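 db/db mice (C57BL/KsJ, 12−18 weeks, 40−50 g, glucose 200−350 mg/dL), housed at 23 ± 2.0 °C on a 12 h light cycle. Oral dosing daily for 10 days. Blood glucose checked each morning through day 9. Body weight recorded daily from day 1 to day 10. Mean % change versus vehicle, 5 mice per group; Student t test.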

Mus musculus [4] = assay: Antidyslipidemic activity in diabetic C57BL/KsJ db/db mouse model assessed as reduction in plasma triglyceride level at 25 mg/kg, po qd for 10 days; type: functional; design: scale not given: the % may be the effect or the level left
Method in brief: (§3)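 db/db mice (blood glucose 200−350, TG 170−250, cholesterol 170−250, HDL-C 32−40 mg/dL) dosed orally at 25 mg/kg daily for 10 days; retro-orbital blood taken on day 11 for plasma TG, cholesterol and HDL-C (and HDL-C/CHOL ratio); mean % change versus vehicle control, 5 mice per group; Student t test.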

Mus musculus [5] = assay: Antidyslipidemic activity in diabetic C57BL/KsJ db/db mouse model assessed as reduction in plasma cholesterol level at 25 mg/kg, po qd for 10 days; type: functional; design: scale not given: the % may be the effect or the level left; method in brief: as §3
Syrian golden hamster [6] = assay: Antidyslipidemic activity in high fructose and high-fat diet fed dyslipidemic Syrian golden hamster model assessed as reduction in body weight at 25 mg/kg/day for 7 days; type: functional, Mesocricetus auratus; design: scale not given: the % may be the effect or the level left
Method in brief: (§4)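 Syrian golden hamsters fed high-fructose high-fat diet; oral dosing in 1% gum acacia at 10, 30, 100 mg/kg (or 25 mg/kg) for 7 days, sham control given vehicle; plasma TG, cholesterol, LDL-C, HDL-C, glycerol and NEFA (kits), lipoprotein lipase activity and body weight; % change versus HFD control, six hamsters per group.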

Mus musculus [7] = assay: Antidyslipidemic activity in diabetic C57BL/KsJ db/db mouse model assessed as increase in plasma HDL-cholesterol level at 25 mg/kg, po qd for 10 days; type: functional; method in brief: as §3
Syrian golden hamster [8] = assay: Antidyslipidemic activity in high fructose and high-fat diet fed dyslipidemic Syrian golden hamster model assessed as increase in HDL-cholesterol level at 25 mg/kg/day for 7 days; type: functional, Mesocricetus auratus
Syrian golden hamster [9] = assay: Antidyslipidemic activity in high fructose and high-fat diet fed dyslipidemic Syrian golden hamster model assessed as reduction in cholesterol level at 25 mg/kg/day for 7 days; type: functional, Mesocricetus auratus; design: scale not given: the % may be the effect or the level left
Mus musculus [10] = assay: Antihyperglycemic activity in diabetic C57BL/KsJ db/db mouse model assessed as improvement in glucose tolerance in hyperglycemia at 25 mg/kg, po qd for 10 days; type: functional
Method in brief: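 Male/female C57BL/KsJ db/db mice, 12−18 weeks, 40−50 g, selected for glucose 200−350 mg/dL. Oral dosing daily for 10 days. OGTT on day 10 after an overnight fast: compound at −30 min, then 3 g/kg oral glucose at 0 min. Glucose read at 30, 60, 90 and 120 min. AUC taken versus vehicle, 5 mice per group.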

Mus musculus [11] = assay: Antihyperglycemic activity in diabetic C57BL/KsJ db/db mouse model assessed as reduction in hyperglycemia at 25 mg/kg, po qd for 10 days; type: functional; design: scale not given: the % may be the effect or the level left; method in brief: as §2
Syrian golden hamster [12] = assay: Antidyslipidemic activity in high fructose and high-fat diet fed dyslipidemic Syrian golden hamster model assessed as reduction in LDL-cholesterol level at 25 mg/kg/day for 7 days; type: functional, Mesocricetus auratus; design: scale not given: the % may be the effect or the level left; method in brief: as §4
Mus musculus [13] = assay: Antidyslipidemic activity in diabetic C57BL/KsJ db/db mouse model assessed as increase in plasma HDL-C/cholesterol ratio at 25 mg/kg, po qd for 10 days; type: functional; method in brief: as §3
Rattus norvegicus [14] = assay: Antihyperlipidemic activity in Triton-induced dyslipidemic Wistar rat model assessed as reduction in cholesterol level at 100 mg/kg, po; type: functional; design: scale not given: the % may be the effect or the level left
Method in brief: (§5)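 Male Wistar rats, 8−10 weeks, about 160 g, fed normal pellet diet. Triton X-100 given at 400 mg/kg ip; compound given orally in 1% gum acacia. Retro-orbital blood taken 18 h after Triton and serum separated at 1500g for 10 min. TG and cholesterol measured by kit. Mean % change versus dyslipidemic control, 5 animals.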

Rattus norvegicus [15] = assay: Antidiabetic activity in sucrose challenged streptozotocin-induced diabetic Sprague-Dawley rat model assessed as reduction in glucose levels at 100 mg/kg, po measured after 24 hrs; type: functional; design: scale not given: the % may be the effect or the level left
Rattus norvegicus [16] = assay: Antihyperlipidemic activity in Triton-induced dyslipidemic Wistar rat model assessed as reduction in triglyceride level at 100 mg/kg, po; type: functional; design: scale not given: the % may be the effect or the level left; method in brief: as §5
Rattus norvegicus [17] = assay: Antidiabetic activity in sucrose challenged streptozotocin-induced diabetic Sprague-Dawley rat model assessed as reduction in glucose levels at 100 mg/kg, po measured after 5 hrs; type: functional; design: scale not given: the % may be the effect or the level left
Rattus norvegicus [18] = assay: Antidiabetic activity in sucrose loaded Wistar rat model assessed as reduction in glucose levels at 100 mg/kg, po; type: functional
Rattus norvegicus [19] = assay: Antihyperlipidemic activity in Triton-induced dyslipidemic Wistar rat model assessed as reduction in phospholipid level at 100 mg/kg, po; type: functional; design: scale not given: the % may be the effect or the level left; method in brief: as §5
Syrian golden hamster [20] = assay: Antidyslipidemic activity in high fructose and high-fat diet fed dyslipidemic Syrian golden hamster model assessed as reduction in body weight at 100 mg/kg/day for 7 days; type: functional, organism-based; details: Mesocricetus auratus; method in brief: as §4
Syrian golden hamster [21] = assay: Antidyslipidemic activity in high fructose and high-fat diet fed dyslipidemic Syrian golden hamster model assessed as reduction in triglyceride level at 100 mg/kg/day for 7 days; type: functional, Mesocricetus auratus; design: scale not given: the % may be the effect or the level left; method in brief: as §4
Syrian golden hamster [22] = assay: Antidyslipidemic activity in high fructose and high-fat diet fed dyslipidemic Syrian golden hamster model assessed as reduction in NEFA level at 30 mg/kg/day, po for 7 day, po; type: functional, Mesocricetus auratus; design: scale not given: the % may be the effect or the level left; method in brief: as §4
Syrian golden hamster [23] = assay: Antidyslipidemic activity in high fructose and high-fat diet fed dyslipidemic Syrian golden hamster model assessed as reduction in glycerol level at 30 mg/kg/day, po for 7 day, po; type: functional, Mesocricetus auratus; design: scale not given: the % may be the effect or the level left; method in brief: as §4
Syrian golden hamster [24] = assay: Antidyslipidemic activity in high fructose and high-fat diet fed dyslipidemic Syrian golden hamster model assessed as increase in HDL-cholesterol level at 30 mg/kg/day, po for 7 day, po; type: functional, Mesocricetus auratus; method in brief: as §4
Syrian golden hamster [25] = assay: Reduction in body weight in high fructose and high-fat diet fed dyslipidemic Syrian golden hamster model at 30 mg/kg/day, po for 7 days; type: functional, Mesocricetus auratus; design: scale not given: the % may be the effect or the level left; method in brief: as §1
Syrian golden hamster [26] = assay: Antidyslipidemic activity in high fructose and high-fat diet fed dyslipidemic Syrian golden hamster model assessed as reduction in LDL-cholesterol level at 30 mg/kg/day, po for 7 day, po; type: functional, Mesocricetus auratus; design: scale not given: the % may be the effect or the level left; method in brief: as §4
Syrian golden hamster [27] = assay: Antidyslipidemic activity in high fructose and high-fat diet fed dyslipidemic Syrian golden hamster model assessed as reduction in triglyceride level at 30 mg/kg/day, po for 7 day, po; type: functional, Mesocricetus auratus; design: scale not given: the % may be the effect or the level left; method in brief: as §1
Syrian golden hamster [28] = assay: Antidyslipidemic activity in high fructose and high-fat diet fed dyslipidemic Syrian golden hamster model assessed as increase in lipoprotein lipase level at 30 mg/kg/day, po for 7 day, po; type: functional, Mesocricetus auratus; method in brief: as §4
Syrian golden hamster [29] = assay: Antidyslipidemic activity in high fructose and high-fat diet fed dyslipidemic Syrian golden hamster model assessed as reduction in LDL-cholesterol level at 100 mg/kg/day for 7 days; type: functional, Mesocricetus auratus; design: scale not given: the % may be the effect or the level left; method in brief: as §4

With CC(C)(C)NC[C@@H](O)COc1ccc2c(=O)cc(-c3cc(OCc4ccccc4)cc(OCc4ccccc4)c3)oc2c1 the Activity (Mus musculus [1]) was 18%, the Activity (Syrian golden hamster [2]) was 8.4% and the Activity (Mus musculus [3]) was “inactive”. The Activity (Mus musculus [4]) was 14.1%, the Activity (Mus musculus [5]) was 15.9% and the Activity (Syrian golden hamster [6]) was 3.73%. The Activity (Mus musculus [7]) was 8.3%, the Activity (Syrian golden hamster [8]) was 7.08% and the Activity (Syrian golden hamster [9]) was 5.52%. The Activity (Mus musculus [10]) was 33.3%, the Activity (Mus musculus [11]) was 34.1% and the Activity (Syrian golden hamster [12]) was 9.78%. For the same compound, the “Percent increase in HDL-C/cholesterol ratio vs vehicle” value (Mus musculus [13]) was 28.8.

CC(C)NCC(O)COc1ccc2c(=O)cc(-c3cc(OCc4ccccc4)cc(OCc4ccccc4)c3)oc2c1 (configuration not stated) was tested, and the Activity (Rattus norvegicus [14]) was 13%, the Activity (Rattus norvegicus [15]) was 2.23% and the Activity (Rattus norvegicus [16]) was 11%. The Activity (Rattus norvegicus [17]) was 7.86%, the Activity (Rattus norvegicus [18]) was “inactive” and the Activity (Rattus norvegicus [19]) was 8%.

For CN(C)C(=N)NC(=N)N [METFORMIN], the Activity (Rattus norvegicus [14]) was 4.2%, the Activity (Rattus norvegicus [15]) was 19.4% and the Activity (Rattus norvegicus [16]) was 5.9%. For the same compound, the Activity (Rattus norvegicus [17]) was 24.3%, the Activity (Rattus norvegicus [18]) was 22.1% and the Activity (Rattus norvegicus [19]) was 6.2%.

In the case of CC(C)OC(=O)C(C)(C)Oc1ccc(C(=O)c2ccc(Cl)cc2)cc1 [FENOFIBRATE], the Activity (Syrian golden hamster [2]) is reported as 25.5%, the Activity (Syrian golden hamster [20]) is reported as “Active” and the Activity (Syrian golden hamster [21]) is reported as 53.4%. For the same compound, the Activity (Syrian golden hamster [22]) was 22.2%, the Activity (Rattus norvegicus [14]) was 18.9% and the Activity (Rattus norvegicus [15]) was “inactive”. For the same compound, the Activity (Syrian golden hamster [6]) was 6.78%, the Activity (Syrian golden hamster [23]) was 22.1% and the Activity (Rattus norvegicus [16]) was 32.9%. For the same compound, the Activity (Syrian golden hamster [24]) was 9.68%, the Activity (Rattus norvegicus [17]) was 1.47% and the Activity (Syrian golden hamster [25]) was 10.2%. It also gave an Activity (Syrian golden hamster [26]) of 32.3%, an Activity (Syrian golden hamster [12]) of 26.8% and an Activity (Rattus norvegicus [18]) of 6.43%. It also gave an Activity (Syrian golden hamster [27]) of 30.2%, an Activity (Syrian golden hamster [28]) of 24.7% and an Activity (Syrian golden hamster [29]) of 56.3%. It also gave an Activity (Rattus norvegicus [19]) of 30.3%.

Compound CC(C)(C)NCC(O)COc1ccc2c(=O)cc(-c3ccc(OCc4ccccc4)c(OCc4ccccc4)c3)oc2c1 (configuration not stated) has an Activity (Rattus norvegicus [14]) of 23%, an Activity (Rattus norvegicus [15]) of 0.89% and an Activity (Rattus norvegicus [16]) of 16%. For the same compound, the Activity (Rattus norvegicus [17]) was 11.8%, the Activity (Rattus norvegicus [18]) was 15.9% and the Activity (Rattus norvegicus [19]) was 12%.

Compound CC(C)NCC(O)COc1ccc2c(=O)cc(-c3ccc(OCc4ccccc4)c(OCc4ccccc4)c3)oc2c1 (configuration not stated) has an Activity (Rattus norvegicus [14]) of 16%, an Activity (Rattus norvegicus [15]) of 2.34% and an Activity (Rattus norvegicus [16]) of 14%. The Activity (Rattus norvegicus [17]) was 12.4%, the Activity (Rattus norvegicus [18]) was 17.9% and the Activity (Rattus norvegicus [19]) was 5%.

With CC(C)NCC(O)COc1ccc2c(=O)cc(-c3cc(OCc4cc(Cl)cc(Cl)c4)cc(OCc4cc(Cl)cc(Cl)c4)c3)oc2c1 (configuration not stated) the Activity (Rattus norvegicus [14]) was 22.2%, the Activity (Rattus norvegicus [15]) was 16.2% and the Activity (Rattus norvegicus [16]) was 26%. The Activity (Rattus norvegicus [17]) was 22.1%, the Activity (Rattus norvegicus [18]) was 32.7% and the Activity (Rattus norvegicus [19]) was 11.8%.
